# High-throughput results from PubChem BioAssay.
# A selection: hits, their analogues and other compounds. The true share with any hit is near 3.1%.
# OX1R antag-1 = blocks the human orexin 1 receptor. O43613. CHO/OX1R cells, Fluo-8 calcium fluorescence, orexin A. inhibition, % at 5 µM. 0.43% of 330,000 active;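 active = inhibition above its plate's threshold, mean inhibition of all tested compounds on the plate plus 3 SD, cut at about 37% in these data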;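 note: 0% = orexin A challenge wells and 100% = SB-334867-A antagonist wells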
# GalR3 antagonist = antagonists of human GalR3. O60755. 0.44% of 360,000 active. inhibition, % at 3 µM. AID 651719. HEK293 GalR3-CNG cAMP membrane potential fluorescence; galR3 body fused to GalR1 C-terminus;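 active = inhibition above the screen-wide average plus 3 SD, cut at about 13% in these data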;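 note: forskolin and galanin both at EC90 stimulate the cells; cAMP rise reported by CNG channel membrane potential dye signal; 0% = forskolin plus galanin with DMSO and 100% = forskolin alone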
# OX1R antag-2 = blocks the human orexin 1 receptor; OX1R-expressing cells, FRET antagonist read-out; inhibition, % at 6.6 µM; AID 485270; O43613; 1.8% of 330,000 active; in the data active = inhibition mostly above about 38%, no sharp cut-off; inactive = mostly below about 40%;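 note: 0% = agonist challenge alone and 100% = reference antagonist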
# CHO parental Ca = counter-screen: ATP calcium response change in parental CHO cells; parental CHO-K1, ATP-induced calcium, Fluo-8 fluorescence; inhibition, % at 5.6 µM; 0.63% of 330,000 active; AID 463079;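 active = inhibition above that plate's mean sample inhibition plus 3 SD, cut at about 26% in these data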;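 note: 0% = ATP-challenged DMSO wells and 100% = DMSO wells without ATP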
#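 test system = CHO parental line | reagent = ATP stimulus | measured by = intracellular calcium via Fluo-8 no-wash fluorescent dye | control set = ATP and no-ATP DMSO wells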
# GPR7 antag = human neuropeptides B/W receptor 1 antagonism. P48145. GPR7-expressing cells, fluorescence antagonist assay. inhibition, % at 4.4 µM. 1.1% of 290,000 active. AID 1861; in the data active = inhibition above about 16%, passing the limit was not always enough;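 note: cells stimulated with the agonist NPW; 0% = agonist with vehicle and 100% = vehicle without agonist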
# Target sequence (P48145 whole entry, looked up): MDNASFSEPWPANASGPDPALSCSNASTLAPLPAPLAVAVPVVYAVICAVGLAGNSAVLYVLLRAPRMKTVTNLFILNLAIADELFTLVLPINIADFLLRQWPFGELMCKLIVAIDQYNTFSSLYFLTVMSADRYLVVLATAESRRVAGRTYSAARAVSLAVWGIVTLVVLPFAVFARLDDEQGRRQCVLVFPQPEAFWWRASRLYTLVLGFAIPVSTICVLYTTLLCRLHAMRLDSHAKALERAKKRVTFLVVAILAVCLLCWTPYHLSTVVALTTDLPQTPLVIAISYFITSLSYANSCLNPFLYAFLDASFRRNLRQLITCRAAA
# GalR3 conf = GalR3 (human) antagonism, confirmation. HEK293 GalR3 CNG cAMP biosensor, membrane potential fluorescence; galR3 fused to GalR1 carboxy tail; challenged with forskolin and galanin at EC90. shares compounds with GalR3 antagonist. 59% of 1,600 active. inhibition, % at 3 µM;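 active = inhibition above the primary screen's cutoff, the mean inhibition of all screened compounds plus 3 SD, cut at about 13% in these data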;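 note: 0% = forskolin plus galanin and 100% = forskolin alone with DMSO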
# CNG parental = counter-screen for GalR3 antagonists: nonspecific agonists in parental HEK-CNG cells; shares compounds with GalR3 antagonist; HEK293-CNG parental cells, cAMP membrane potential fluorescence; normalised: DMSO wells 0%, forskolin wells 100%; activation, % at 3 µM; 10% of 1,600 active; in the data active = activation above about 1.3%
# Numbers without * were called inactive; . = not tested or not shown.
SMILES,OX1R antag-1,GalR3 antagonist,OX1R antag-2,CHO parental Ca,GPR7 antag,GalR3 conf,CNG parental
CN(C)Cc1c(C(=O)N/N=C/c2ccc(-c3ccccc3)cc2)nnn1-c1nonc1N,-20.1,1.0,5.5,-8.0,-3.3,.,.
O=C(Nc1ccc2nc3ccccc3nc2c1)c1ccc(Br)cc1,-3.1,-2.6,13.4,-3.6,-8.1,.,.
O=C(Nc1ccccc1C1CC1)c1cccs1,-9.8,78.1*,9.4,-4.8,0.0,-9.4,0.2
COc1ccc(Br)cc1/C(C)=N/NC1=NCCN1,-11.9,85.4*,23.7,-2.5,14.0,32.4*,2.1*
CC(=O)N1CCN(c2ccc(N3CCN(C(C)=O)[C@H](C)C3)c(C)c2)[C@@H](C)C1,.,-5.5,.,.,.,.,.
Cc1ccc(CS(=O)Cc2ccc(C(=O)N3CCN(c4cccc(C)c4C)CC3)o2)cc1 (stereo unspecified),.,-6.0,.,.,.,.,.
O=C1NCC(COc2cccc3ccccc23)O1 (stereo unspecified),-6.0,18.7*,13.5,-7.2,14.9,6.9,0.1
CCN(C(=O)c1ccc(C(C)(C)C)cc1)c1nnc(Cn2nnc3ccccc32)s1,68.6*,102.2*,64.3,66.3*,7.6,107.2*,0.1
